# Bioassay records as filed in PubChem BioAssay.
# These entries were drawn from the full list.
# HKDC1 act: activators of human hexokinase HKDC1 | activity change, negative = activation, % at 20 µM | recombinant HKDC1, G6PDH/diaphorase resazurin fluorescence; active compounds read low | Q2TB90 | 340,000 tested, 0.056% active;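 active = activation of 40% or more at 20 µM, a change of -40% or lower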
#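 Dosing: single compound dose of 20 µM, 1% DMSO final / Test system: in-house human HKDC1 enzyme, G6PDH and diaphorase coupling enzymes / Quantity: 5 µg/mL HKDC1 final / Incubation: enzyme reaction 90 min, room temperature, in dark / Buffer or medium: pH 8.0 Tris with MgCl2 / Detection: coupled resazurin-to-resorufin fluorescence, Ex 525/Em 613 nm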
# * marks the source's active call; other numbers are inactive results.
SMILES,HKDC1 act
Cc1cc(C)n(Cc2ccc(C(=O)N/N=C/c3ccc(-c4ccc([N+](=O)[O-])cc4)o3)o2)n1,66
CCOc1ccccc1Nc1nnc(SCc2nnc(-c3cc(OC)c(OC)c(OC)c3)o2)s1,48
COc1cc(N=c2ssnc2Cl)cc(OC)c1,-51*
Cc1cc(C(=O)N=Nc2c(O)n(C(C)C)c3ccccc23)n[nH]1,40
Cc1ccccc1N=C1NN=C(c2ccccc2F)CS1,-47*
CC(=O)N1c2ccc(Cl)cc2C2C=CCC2C1c1cccc2ccccc12 (stereo not given),42
Cc1cc2nc3ccc(=[N+](C)C)cc-3sc2cc1N,47
O=C1C(Nc2ccc(O)cc2)=C/C(=N/S(=O)(=O)c2cccs2)c2ccccc21,60
Cc1ccccc1NC1=C/C(=N\S(=O)(=O)c2ccc(C(=O)O)cc2)c2ccccc2C1=O,70
O=C(/C=C/c1ccc(Cl)cc1)c1ccc([N+](=O)[O-])o1,54
O=c1cc(O)sc2ccccc12,43
Cc1ccc(C(=O)/C=C/c2cc(Br)cc(Br)c2O)o1,36
Fc1ccccc1N=C1NN=C(c2ccccc2)CS1,-82*
[S-]c1nnc(-c2ccc(Br)cc2)n1-c1ccccc1.[Zn+2],49
Cc1cc(C)c(S(=O)(=O)Nc2cc(SCC(=O)O)c(O)c3ccccc23)cc1C,54
